Active and inactive are the calls of the source. The calls are words filed in the database; no cut-off is given here.
Experiments:
[1] = system: THP-1; assay: Inhibition of LPS-induced TNFalpha production in PMA-treated human THP1 cells at 5 uM after 24 hrs by ELISA relative to total protein level (reference value: 6.04 +/- 0.54); assay type: cell-based; conditions: thp-1, 24 h
[2] = system: THP-1; assay: Antiinflammatory activity against PMA-treated human THP1 cells assessed as inhibition of LPS-induced IL-6 production at 5 uM after 24 hrs by ELISA relative to total protein level (reference value: 6.06 +/- 0.55); assay type: functional
[3] = system: THP-1; assay: Antiinflammatory activity against PMA-treated human THP1 cells assessed as inhibition of LPS-induced IL-6 production at 5 uM after 24 hrs by ELISA relative to control; assay type: functional
[4] = system: Mus musculus; assay: Antiinflammatory activity in carrageenan-induced Swiss albino mouse assessed as inhibition of paw edema at 10 mg/kg, po administered 0.5 hrs prior to carrageenan challenge measured 6 hrs post challenge; assay type: functional
Summary of the method: (§1)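 Mice given vehicle (0.1% CMC), indomethacin 10 mg/kg p.o., or test compound 30 min before injection of 50 μL 1% w/v carrageenan into right hind paw. Paw edema measured by vernier caliper at 5, 15, 30 min and 1, 2, 3, 4, 6 h. Mean ± SEM.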

[5] = system: Mus musculus; assay: (§2) Antinociceptive activity in Swiss albino mouse assessed as inhibition of acetic acid-induced writhing by measuring reduction in number of abnormal muscle constrictions at 10 mg/kg, ip treated 30 mins prior to test followed by acetic acid challenge measured for 30 mins post acetic acid challenge relative to control; assay type: functional
Summary of the method: (§3)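 Mice dosed i.p. with vehicle (0.1% carboxymethyl cellulose), test compound 12.5 mg/kg or indomethacin 10 mg/kg, 30 min before acetic acid (0.6% v/v, 10 ml/kg, i.p.). Writhes counted per mouse over 30 min after acetic acid. Mean ± SEM; ANOVA with Tukey test.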

[6] = system: Mus musculus; assay: Antiinflammatory activity against Swiss albino mouse assessed as inhibition of LPS-induced TNFalpha production in serum at 20 mg/kg, ip by ELISA relative to control; assay type: functional
Summary of the method: (§4)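 Swiss albino mice given compound at 5, 10 or 20 mg/kg, then challenged with LPS 1 mg/kg; vehicle and LPS-alone groups included. Cardiac-puncture blood taken with heparin and spun to plasma, stored -20°C. TNF-α and IL-6 measured by ELISA in pg/mL. Dose-response done in triplicate, fitted by quadratic/cubic regression to derive IC50 in mg/kg.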

[7] = system: Mus musculus; assay: Antiinflammatory activity against Swiss albino mouse assessed as inhibition of LPS-induced IL-6 production in serum at 10 mg/kg, ip by ELISA relative to control; assay type: functional; summary of the method: as §4
[8] = system: Mus musculus; assay: Antiinflammatory activity against Swiss albino mouse assessed as inhibition of LPS-induced TNFalpha production in serum at 10 mg/kg, ip by ELISA relative to control; assay type: functional; summary of the method: as §4
[9] = system: THP-1; assay: Cytotoxicity against human THP1 cells assessed as decrease in cell growth after 24 hrs by MTT assay; assay type: cell-based; conditions: THP-1, 24 h
Summary of the method: (§5)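 THP-1 cells in 96-well plates treated with a range of compound concentrations for 24 or 48 h. MTT (2.5 mg/mL) added for 4 h at 37 °C, formazan dissolved in DMSO, absorbance read at 540 nm. Growth taken as treated versus untreated absorbance.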

[10] = system: Mus musculus; assay: Antiinflammatory activity against Swiss albino mouse assessed as inhibition of LPS-induced IL-6 production in serum at 20 mg/kg, ip by ELISA relative to control; assay type: functional; summary of the method: as §4
[11] = system: Mus musculus; assay: Antiinflammatory activity against Swiss albino mouse assessed as inhibition of LPS-induced IL-6 production in serum administered ip by ELISA; assay type: functional, organism-based; summary of the method: as §4
[12] = system: Mus musculus; assay: Antiinflammatory activity against Swiss albino mouse assessed as inhibition of LPS-induced TNFalpha production in serum administered ip by ELISA; assay type: functional, organism-based; summary of the method: as §4
[13] = system: THP-1; assay: Cytotoxicity against human THP1 cells assessed as decrease in cell growth after 48 hrs by MTT assay; assay type: cell-based; conditions: THP-1, 48 h; summary of the method: as §5
[14] = system: Mus musculus; assay: Antiinflammatory activity in carrageenan-induced Swiss albino mouse assessed as inhibition of paw edema at 12.5 mg/kg, ip administered 0.5 hrs prior to carrageenan challenge measured at 1 to 6 hrs post challenge; assay type: functional, organism-based; summary of the method: as §1
[15] = system: Mus musculus; assay: as §2, with “12.5” for “10”; assay type: functional; summary of the method: as §3
[16] = system: Mus musculus; assay: Antiseptic activity in Swiss albino mouse model of LPS-induced sepsis assessed as increase in mouse survival rate at 12.5 mg/kg, iv measured for 10 days at 1 day interval
[17] = system: Mus musculus; assay: Acute toxicity in Swiss albino mouse assessed as effect on gross behavioral abnormality at 50 to 2000 mg/kg, ip administered continuously for first 4 hrs and periodically for 24 hrs measured after 14 days; assay type: organism-based; conditions: in vivo
Summary of the method: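 Swiss albino mice, 3 per group: vehicle control, or 50, 300 or 2000 mg kg⁻¹ given after 4 h fasting under OECD acute toxicity guideline; watched continuously for first 4 h then periodically to 24 h for gross behavioural abnormality.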

[18] = system: Mus musculus; assay: Acute toxicity in Swiss albino mouse assessed as effect on myocardium at 2000 mg/kg, ip administered continuously for first 4 hrs and periodically for 24 hrs measured after 14 days by hematoxylin and eosin staining based assay; assay type: organism-based; conditions: in vivo
Summary of the method: (§6)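 OECD acute toxicity design, Swiss albino mice fasted 4 h, 3 per group, vehicle vs 2000 mg kg⁻¹; after 14 days one animal each from control and top-dose groups sacrificed; heart, liver and kidney sections H and E stained and compared with control.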

[19] = system: Mus musculus; assay: Analgesic activity in Swiss albino mouse assessed as inhibition of acetic acid induced writhing at 12.5 mg/kg, ip pretreated with opioid receptor antagonist naloxone for 30 mins followed by acetic acid challenge and measured after 30 mins; assay type: functional, organism-based
[20] = organism: Homo sapiens; assay: Inhibition of NF-KappaB pathway in human THP1 cell lysates assessed as decrease in LPS-induced iNOS expression level after 24 hrs by Western blot analysis
Summary of the method: (§7)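 PMA-differentiated THP-1 cells co-treated with LPS and a range of compound concentrations for 24 h, lysed in RIPA buffer. COX-2 and iNOS expression assessed by western blot, with β-actin as internal control.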

[21] = system: THP-1; assay: Antiinflammatory activity against human THP1 cells assessed as inhibition of LPS-induced COX-2 expression level after 24 hrs by Western blot analysis; assay type: functional, cell-based; summary of the method: as §7
[22] = system: Mus musculus; assay: Acute toxicity in Swiss albino mouse assessed as effect on kidney at 2000 mg/kg, ip administered continuously for first 4 hrs and periodically for 24 hrs measured after 14 days by hematoxylin and eosin staining based assay; assay type: organism-based; conditions: in vivo; summary of the method: as §6
[23] = system: Mus musculus; assay: Antiinflammatory activity in carrageenan-induced Swiss albino mouse assessed as inhibition of paw edema at 12.5 mg/kg, ip administered 0.5 hrs prior to carrageenan challenge measured at 6 hrs post challenge; assay type: functional; summary of the method: as §1
[24] = system: Mus musculus; assay: Analgesic activity in Swiss albino mouse assessed as inhibition of acetic acid induced writhing at 12.5 mg/kg, ip pretreated with misoprostol for 30 mins followed by acetic acid challenge and measured after 30 mins; assay type: functional, organism-based
[25] = system: Mus musculus; assay: Acute toxicity in Swiss albino mouse assessed as effect on liver at 2000 mg/kg, ip administered continuously for first 4 hrs and periodically for 24 hrs measured after 14 days by hematoxylin and eosin staining based assay; assay type: organism-based; conditions: in vivo, 336 h; summary of the method: as §6

| SMILES | fold change (FC) [1] | fold change (FC) [2] | fold change (FC) [3] | further results |
| --- | --- | --- | --- | --- |
| Cc1ccc([C@@H]2C[C@H](c3c[nH]c4ccccc34)N(c3ccccc3)O2)cc1 (racemic) | 4.58 | 1.12 | 4 - 5 | – |
| COc1ccc2c(c1)c(CC(=O)O)c(C)n2C(=O)c1ccc(Cl)cc1 [INDOMETHACIN] | – | – | – | inhibition in vivo at 10 mg/kg [4]: 34.5%; inhibition in vivo at 10 mg/kg [5]: 58.1% |
| O=C1[C@H]2[C@H](ON(c3ccccc3)[C@@H]2c2c[nH]c3ccccc23)C(=O)N1c1ccccc1 (racemic) | 2.21 | 1.43 | 4 - 5 | inhibition in vivo at 20 mg/kg [6]: 62.1%; inhibition in vivo at 10 mg/kg [7]: 60.5%; inhibition in vivo at 10 mg/kg [8]: 52.9%; IC50 [9]: > 100 µM; inhibition in vivo at 20 mg/kg [10]: 65.5%; IC50 [11]: 7.4 mg/kg; IC50 [12]: 8.7 mg/kg; IC50 [13]: 78 µM |
| c1ccc(N2O[C@H](c3ccncc3)C[C@@H]2c2c[nH]c3ccccc23)cc1 (racemic) | 3.92 | 2.77 | 4 - 5 | – |
| O=C1NC(=O)[C@H]2ON(c3ccccc3)[C@H](c3c[nH]c4ccccc34)[C@@H]12 (racemic) | 4.28 | 1.65 | 4 - 5 | – |
| c1ccc([C@@H]2C[C@H](c3c[nH]c4ccccc34)N(c3ccccc3)O2)cc1 (racemic) | 14.93 | 5.4 | – | – |
| O=C1[C@H]2[C@H](ON(c3ccccc3)[C@@H]2c2c[nH]c3ccccc23)C(=O)N1Cc1ccccc1 (racemic) | 2.37 | 1.34 | 4 - 5 | inhibition in vivo at 20 mg/kg [6]: 86.1%; inhibition [14]: Active; inhibition in vivo at 10 mg/kg [7]: 73.7%; inhibition in vivo at 12.5 mg/kg [15]: 80.7%; Activity [16]: Active; Activity [17]: Non-Toxic; inhibition in vivo at 10 mg/kg [8]: 53.8%; IC50 [9]: > 100 µM; inhibition in vivo at 20 mg/kg [10]: 89.9%; Activity [18]: Non-Toxic; inhibition [19]: Active; inhibition [20]: Dose-dependent effect; IC50 [11]: 3.5 mg/kg; inhibition [21]: Dose-dependent effect; Activity [22]: Non-Toxic; inhibition in vivo at 12.5 mg/kg [23]: 36.9%; inhibition [24]: inactive; IC50 [12]: 9.4 mg/kg; IC50 [13]: 87 µM; Activity [25]: Non-Toxic |
| C[C@@]1(c2ccccc2)C[C@H](c2c[nH]c3ccccc23)N(c2ccccc2)O1 (racemic) | 2.74 | 1.13 | 4 - 5 | IC50 [9]: > 100 µM; IC50 [13]: 74 µM |

Second part, led by results:

| fold change (FC) [1] | SMILES | fold change (FC) [2] | fold change (FC) [3] | further results |
| --- | --- | --- | --- | --- |
| 4.37 | CCOC(=O)[C@H]1CON(c2ccccc2)[C@H]1c1c[nH]c2ccccc12 (racemic) | 1.15 | 4 - 5 | – |
| 7.77 | CCOC(=O)[C@@H]1C[C@H](c2c[nH]c3ccccc23)N(c2ccccc2)O1 (racemic) | 3.2 | – | – |
| 3.98 | CCCCOC(=O)[C@@H]1C[C@H](c2c[nH]c3ccccc23)N(c2ccccc2)O1 (racemic) | 2.06 | – | – |
| 2.59 | CCCCOC(=O)[C@H]1CON(c2ccccc2)[C@H]1c1c[nH]c2ccccc12 (racemic) | 3.03 | – | – |
| 7.27 | COC(=O)[C@@H]1C[C@H](c2c[nH]c3ccccc23)N(c2ccccc2)O1 (racemic) | 4.08 | – | – |
| 2.42 | CCN1C(=O)[C@H]2[C@H](ON(c3ccccc3)[C@@H]2c2c[nH]c3ccccc23)C1=O (racemic) | 3.09 | – | – |
| 3 | COC(=O)[C@H]1CON(c2ccccc2)[C@H]1c1c[nH]c2ccccc12 (racemic) | 1.67 | 4 - 5 | – |
| 3.98 | CCOC(=O)[C@@H]1[C@@H](C)ON(c2ccccc2)[C@H]1c1c[nH]c2ccccc12 (racemic) | 3.01 | – | – |

Source: ChEMBL document CHEMBL4270510, “Indolyl-isoxazolidines attenuate LPS-stimulated pro-inflammatory cytokines and increase survival in a mouse model of sepsis: Identification of potent lead” (Eur J Med Chem, 2018)
